Source: PubChem (The Scripps Research Institute Molecular Screening Center)
GalR3 antag: human GalR3 antagonism. inhibition, % at 3 µM. 0.44% of 360,000 active. HEK293 GalR3-CNG cAMP membrane potential fluorescence; galR3 body fused to GalR1 C-terminus. AID 651719. O60755;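 active means inhibition above the screen-wide average plus 3 SD, cut at about 13% in these data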;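 further: forskolin and galanin both at EC90 stimulate the cells; cAMP rise reported by CNG channel membrane potential dye signal; 0% = forskolin plus galanin with DMSO and 100% = forskolin alone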
Target sequence (O60755 1-299 limits assumed): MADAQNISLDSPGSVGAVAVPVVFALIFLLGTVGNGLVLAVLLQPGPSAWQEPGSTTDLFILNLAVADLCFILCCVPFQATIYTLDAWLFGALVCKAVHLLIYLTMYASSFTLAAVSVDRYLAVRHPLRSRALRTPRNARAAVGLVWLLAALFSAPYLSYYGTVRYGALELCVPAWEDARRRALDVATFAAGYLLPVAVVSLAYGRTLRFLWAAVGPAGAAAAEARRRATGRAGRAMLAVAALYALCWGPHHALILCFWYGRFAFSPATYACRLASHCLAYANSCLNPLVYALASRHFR
OX1R antag-1: OX1R (human) antagonism. O43613. OX1R-expressing cells, FRET antagonist read-out. inhibition, % at 6.6 µM. 1.8% of 330,000 active; in the data active means inhibition mostly above about 38%, no sharp cut-off; inactive means mostly below about 40%;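 further: 0% = agonist challenge alone and 100% = reference antagonist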
CHO parental Ca: counter-screen for OX1R antagonists: effect in parental CHO cells | AID 463079 | parental CHO-K1, ATP-induced calcium, Fluo-8 fluorescence | 0.63% of 330,000 active | inhibition, % at 5.6 µM;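 active means inhibition above that plate's mean sample inhibition plus 3 SD, cut at about 26% in these data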;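 further: 0% = ATP-challenged DMSO wells and 100% = DMSO wells without ATP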
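material = parental CHO cells | also added = ATP as calcium-mobilizing challenge | dosing = single point at 5.6 µM | detection = intracellular calcium via Fluo-8 no-wash fluorescent dye | read-out = % inhibition | benchmarks = low control ATP plus DMSO, high control DMSO only | repeats = one well per compound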
TAAR1 agonist: agonists of human TAAR1; CHO RD-HGA16 TAAR1, Fluo-8 calcium fluorescence; vehicle wells 0%, saturating PEA agonist 100%; Q96RJ0; activation, % at 3 µM; 0.99% of 360,000 active;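 active means activation above the mean activation of all test compounds in the run plus 3 SD, cut at about 38% in these data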
Target sequence (Q96RJ0 whole entry, looked up): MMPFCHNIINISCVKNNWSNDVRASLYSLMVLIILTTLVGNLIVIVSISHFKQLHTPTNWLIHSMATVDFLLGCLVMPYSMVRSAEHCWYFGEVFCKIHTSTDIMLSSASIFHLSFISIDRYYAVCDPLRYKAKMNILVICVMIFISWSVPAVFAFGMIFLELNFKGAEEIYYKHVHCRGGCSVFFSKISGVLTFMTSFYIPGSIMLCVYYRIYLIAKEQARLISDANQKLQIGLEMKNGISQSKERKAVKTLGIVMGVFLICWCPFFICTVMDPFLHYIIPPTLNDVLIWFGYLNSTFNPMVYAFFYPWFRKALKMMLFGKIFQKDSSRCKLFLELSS
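Assay system – CHO-derived RD-HGA16 cells with stable Gα16 and human TAAR1 · Compound dosing – one-point dosing at 3 µM (nominal) · Incubation – 17-24 h seeding, 75 min 37 °C dye, 30 min RT · Measured by – kinetic Fluo-8 calcium fluorescence · Control set – DMSO vehicle as 0%, PEA at EC100 as 100% · Repeats – single well for each compound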
OX1R antag-2: antagonists of human orexin 1 receptor. O43613. CHO/OX1R cells, Fluo-8 calcium fluorescence, orexin A. inhibition, % at 5 µM. 0.43% of 330,000 active;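 active means inhibition above its plate's threshold, mean inhibition of all tested compounds on the plate plus 3 SD, cut at about 37% in these data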;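 further: 0% = orexin A challenge wells and 100% = SB-334867-A antagonist wells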
TAAR1 antag: human TAAR1 antagonism; AID 624466; CHO RD-HGA16 TAAR1, Fluo-8 calcium fluorescence, antagonist; 1.5% of 360,000 active; Q96RJ0; inhibition, % at 3 µM;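 active means inhibition above a per-plate cutoff, the mean inhibition of test compounds on that plate plus 3 SD, cut at about 49% in these data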;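 further: 0% = DMSO plus EC80 beta-PEA response and 100% = DMSO alone without agonist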
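Assay system: CHO-derived RD-HGA16 cells stably expressing human TAAR1 plus Gα16. Timing: 140 s kinetic read after compound, 140 s after agonist. Technique: kinetic Fluo-8 calcium fluorescence measurement. Measure: % inhibition of agonist calcium response.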
TAAR1 ag conf: confirmation of human TAAR1 agonists | shares compounds with TAAR1 agonist | CHO RD-HGA16 TAAR1, Fluo-8 calcium fluorescence; scaled: DMSO 0%, maximal phenethylamine 100% | 82% of 2,400 active | activation, % at 3 µM;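 active means activation above a cutoff set at the run's mean compound activation plus 3 SD, cut at about 39% in these data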
Ga16 ag counter: counter-screen for TAAR1 agonists: nonselective agonists in parental cells; shares compounds with TAAR1 agonist; AID 651787; activation, % at 3 µM; 50% of 2,400 active; CHO-Ga16 parental, Fluo-8 calcium fluorescence; normalized to maximal ATP response, DMSO zero;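 active means activation above the run cutoff, the mean activation over all tested wells plus 3 SD, cut at about 12% in these data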;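 further: 0% = DMSO wells and 100% = maximal ATP response on the peak over basal ratio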
TAAR1 desens: TAAR1 response desensitization, agonist counter-screen; shares compounds with TAAR1 agonist; CHO RD-HGA16 hTAAR1, Fluo-8 calcium, beta-PEA response inhibition; 46% of 2,400 active; inhibition, % at 3 µM;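 active means inhibition above the run cutoff, the mean inhibition of all test compounds plus 3 SD, cut at about 49% in these data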;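 further: beta-PEA stimulus applied at its EC80; loss of beta-PEA calcium signal after compound pretreatment read as receptor desensitization; 0% = DMSO with beta-PEA at EC80 and 100% = DMSO alone without agonist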
Ga16 antag count: nonselective Ga16 antagonism, counter-screen; shares compounds with TAAR1 agonist; 39% of 2,400 active; CHO-Ga16 ATP-induced calcium, Fluo-8 fluorescence; inhibition, % at 3 µM;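 active means inhibition above the plate's mean compound inhibition plus 3 SD, computed per plate, cut at about 22% in these data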;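 further: 0% = EC80 ATP with DMSO and 100% = DMSO wells without ATP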
Active calls of the source: *; · = no result shown. Only some compounds are listed: those with a hit (about 4.2% of all), similar ones and a draw of the others.

SMILES	GalR3 antag	OX1R antag-1	CHO parental Ca	TAAR1 agonist	OX1R antag-2	TAAR1 antag	TAAR1 ag conf	Ga16 ag counter	TAAR1 desens	Ga16 antag count
Cc1cc(OCc2cc(C(=O)N(Cc3nccn3C)C(C)C)no2)cc(C)c1Cl	4	2	-13	5	-22	-14	·	·	·	·
Cc1ccc(CN2CCNC(=O)C2CC(=O)N(C)CCc2ccccc2)cc1 (stereo not drawn)	0	7	-14	59*	-27	-11	78*	0	37	0
COc1cccc(Nc2nc(C(N)C3CCCCC3)cs2)n1 (stereo not drawn)	0	·	·	53*	·	15	47*	18*	28	23*
Cc1ccc(-c2noc(CCC(=O)Nc3ccc4c(c3)OCO4)n2)cc1	3	45	25	83*	26	80*	3	6	14	24*
Cc1ccc(S(=O)(=O)n2nc(OC(=O)c3ccccc3F)cc2N)cc1	-6	1	2	65*	-12	17	73*	46*	30	11
Cc1ccc(C=Nc2ccccc2C(N)=O)cc1	-8	9	-2	14	8	19	·	·	·	·
CCOC(=O)c1cccc(NC(=O)c2cc3ccccc3o2)c1	-7	·	·	12	·	29	·	·	·	·
O=[N+]([O-])c1ccc(CNCc2cc(Cl)ccc2O)cc1	-8	3	0	51*	-8	4	60*	20*	20	12
CCOC(=O)c1c(NC(=O)CSc2nnc(C)s2)sc2c1CCCCC2	-6	15	52*	58*	54*	-11	40*	23*	12	15
CC(C)Cc1ccc(C(C)NC(=O)c2ccc(=O)[nH]c2)cc1 (stereo not drawn)	-3	1	6	91*	5	39	94*	49*	49*	38*
C=CCNC(=O)CN1CCC(c2nc3ccccc3[nH]2)CC1	-1	7	-12	2	-13	-26	·	·	·	·
Cc1cc(C)c(S(=O)(=O)N2CCN(C(=O)c3c(C)noc3C)CC2)c(C)c1	-4	9	-10	4	-20	-10	·	·	·	·
CC1(C)OC2C(O1)[C@@H](CO)O[C@H]2n1cnc2c(N)ncnc21 (stereo partly drawn)	0	15	-24	2	-12	-7	·	·	·	·
COc1ccc(S(=O)(=O)NCc2ccncc2)cc1NC(=O)c1ccccc1F	-1	4	-17	2	-5	8	·	·	·	·
CCc1noc(C)c1C(=O)N(CCCOC)c1c(N)n(Cc2ccccc2)c(=O)[nH]c1=O	4	26	-4	0	-21	1	·	·	·	·
COc1ccc(Nc2nccc(-c3cccc(N)c3)n2)cc1	-12	8	-10	3	-34	24	·	·	·	·
O=C(Cn1cnc2c(nnn2Cc2ccc(F)cc2)c1=O)Nc1cccc(F)c1	-2	14	-4	1	6	2	·	·	·	·
Cc1ccc(C)c(C(=O)NC2CC(C)(C)NC(C)(C)C2)c1	-5	8	0	4	-6	-1	·	·	·	·
O=C(c1cccs1)N1CCN(Cc2nc3ccccc3c(=O)[nH]2)CC1	1	25	-5	6	1	3	·	·	·	·
COCCNC(=O)C(c1ccc(O)cc1)N(Cc1ccccc1)C(=O)CCC(=O)Nc1ccccn1 (stereo not drawn)	-7	15	-4	-2	0	8	·	·	·	·
O=C(Nc1ccncc1)Nc1ccc(Cl)cc1	-4	4	14	65*	13	50*	91*	17*	84*	21
COc1cccc(C(=O)N2CCN(C3CCC(c4ccccc4)CC3)CC2)c1 (stereo not drawn)	-2	·	·	8	·	1	·	·	·	·
Cc1onc(-c2ccccc2)c1C(=O)NNC(=S)NC(=O)/C=C/c1ccccc1	-2	0	-7	136*	-11	55*	149*	126*	90*	61*
O=[N+]([O-])c1cccc2[nH]ncc12	-6	·	·	8	·	-14	·	·	·	·
CC(C)C(=O)Nc1ccc(NC(=O)c2cc3ccccc3o2)cc1	0	12	-6	54*	-24	14	45*	21*	49*	28*
SMILES	GalR3 antag	OX1R antag-1	CHO parental Ca	TAAR1 agonist	OX1R antag-2	TAAR1 antag	TAAR1 ag conf	Ga16 ag counter	TAAR1 desens	Ga16 antag count
CCc1cc(=O)oc2cc(OCc3nn[nH]n3)ccc12	·	5	1	·	0	·	·	·	·	·
COc1cc(/C=N/NC(=O)c2cccnc2)ccc1OC(=O)c1ccco1	-13	5	-13	6	-17	-8	·	·	·	·
O=C(Cc1nnc(NC(=O)Nc2ccc(F)cc2)s1)Nc1ccccc1	6	7	9	54*	6	20	65*	13*	68*	9
O=C(CCN1Cc2ccccc2C1)c1ccc2c(c1)OCCO2	-5	12	-3	38*	-8	7	68*	3	13	12
COc1cc(/C=C2\SC(=O)NC2=O)ccc1Oc1cnccn1	-3	21	8	-1	9	-9	·	·	·	·
CNc1nc(NCCOc2ccccc2Cl)c2sccc2n1	-10	·	·	72*	·	72*	51*	50*	57*	47*
O=C(O)c1ccc(N/N=C/C=C/c2ccccc2)cc1	-2	3	-9	57*	-8	4	30	12*	16	17
COc1ccccc1NC(=O)CN1C(=O)C(C)Oc2ccccc21 (stereo not drawn)	-7	13	-14	17	-6	-17	·	·	·	·
COC(=O)C1=C(C)N(Cc2cccc(C(F)(F)F)c2)C(=NCc2cc(OC)c(OC)c(OC)c2)NC1c1ccccc1 (stereo not drawn)	-8	·	·	44*	·	7	13	11	15	21
COc1cccc(C2=CC(c3ccc(C)cc3)n3ncnc3N2)c1 (stereo not drawn)	·	28	-23	·	-32	·	·	·	·	·
Cc1ccc(-n2nnc3c(=O)n(Cc4cc(C)ccc4C)cnc32)cc1	1	5	-5	43*	-8	95*	71*	35*	87*	53*
